The values below come from ChEMBL document CHEMBL1649438, “Activities of ceftobiprole and other cephalosporins against extracellular and intracellular (THP-1 macrophages and keratinocytes) forms of methicillin-susceptible and methicillin-resistant Staphylococcus aureus” (Antimicrob Agents Chemother, 2009).

Test [1] relates to Staphylococcus aureus. The experiment in a line: Antimicrobial activity against hospital-acquired vancomycin-intermediate Staphylococcus aureus NRS126 infected in human THP-1 cells assessed as bacterial count per mg of cell protein at high extracellular compound concentration after 24 hrs. The class given is functional. In outline:
(§1)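 Human THP-1 macrophage-like cells were infected with S. aureus to a postphagocytosis inoculum of 1.5 × 10^6 to 3.0 × 10^6 CFU/mg cell protein. Cells were then exposed 24 h to increasing extracellular antibiotic concentrations. Response was the log10 CFU change per mg protein from the postphagocytosis inoculum, n = 3. A Hill function was fitted on log-transformed axes. E0 and Emax were extrapolated to infinitely low and high concentrations. Cs was read by graphical interpolation. Concentrations were expressed as multiples of the broth MIC at pH 5.5 or pH 7.4.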

Test [2] relates to Staphylococcus aureus. The experiment in a line: Antimicrobial activity against Panton-valentine leucocidin-positive community-acquired methicillin-resistant Staphylococcus aureus NRS192 infected in human THP-1 cells assessed as change in bacterial count after 24 hrs. The format is functional, organism-based. The settings on record: NRS192, THP-1, 24 h. In outline:
(§2)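 THP-1 human macrophages infected with S. aureus (postphagocytosis inoculum 1.5 × 10^6 to 3.0 × 10^6 CFU/mg cell protein), then incubated 24 h with increasing extracellular antibiotic concentrations. Change in log10 CFU/mg cell protein from the postphagocytosis inoculum, n = 3. Hill function fitted on log-transformed data. Low-concentration value (E0) and high-concentration value (Emax) are extrapolated. Where a pH is given, concentrations are expressed as multiples of the broth MIC at that pH.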

For test [3], the system named is Staphylococcus aureus. The experiment in a line: Antimicrobial activity against Panton-valentine leucocidin-positive community-acquired methicillin-resistant Staphylococcus aureus isolate MEH2225605 infected in human THP-1 cells assessed as bacterial count per mg of cell protein at low extracellular compound concentration after 24 hrs. The format is functional. In outline: as §2

The subject of test [4] is Staphylococcus aureus. Nature of the test: Bacteriostatic activity against methicillin-susceptible Staphylococcus aureus ATCC 11632 infected in human THP-1 cells assessed as change in bacterial count after 24 hrs at pH 7.4. The class given is functional. In outline: as §1
Test [5] deals with Staphylococcus aureus. The experiment in a line: Antimicrobial activity against hospital-acquired vancomycin-intermediate Staphylococcus aureus NRS126 infected in human THP-1 cells assessed as bacterial count per mg of cell protein at low extracellular compound concentration after 24 hrs at pH 5.5. The class given is functional. In outline:
(§3)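 THP-1 macrophages infected as described previously, with a postphagocytosis inoculum of 1.5 × 10⁶ to 3.0 × 10⁶ CFU/mg cell protein. Cells were exposed 24 h to increasing extracellular antibiotic concentrations. Response is the change in log10 CFU/mg protein from the inoculum (n = 3), fitted to a Hill function. E0 and Emax were extrapolated to infinitely low and high concentrations. EC50 and static concentration (graphical interpolation) are expressed as multiples of the broth MIC at pH 5.5 or 7.4.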

In test [6] the test system is Staphylococcus aureus. The experiment in a line: Antimicrobial activity against hospital-acquired vancomycin-resistant Staphylococcus aureus VRS1 infected in human THP-1 cells assessed as change in bacterial count after 24 hrs at pH 5.5. The class given is functional, cell-based. The settings on record: VRS1, THP-1, 24 h. In outline:
as §3

Test [7] relates to Staphylococcus aureus. The experiment in a line: Antimicrobial activity against Panton-valentine leucocidin-positive community-acquired methicillin-resistant Staphylococcus aureus NRS192 infected in human THP-1 cells assessed as bacterial count per mg of cell protein at high extracellular compound concentration after 24 hrs at pH 5.5. The format is functional. In outline: as §2

Test [8] relates to Staphylococcus aureus. Nature of the test: Bacteriostatic activity against methicillin-susceptible Staphylococcus aureus […] infected in human THP-1 cells assessed as change in bacterial count after 24 hrs at pH 5.5. The class given is functional. In outline: as §1
The subject of test [9] is Staphylococcus aureus. Nature of the test: Antimicrobial activity against methicillin-susceptible Staphylococcus aureus ATCC 11632 infected in human THP-1 cells assessed as change in bacterial count after 24 hrs at pH 5.5. The class given is functional, organism-based. The settings on record: ATCC 11632, THP-1, 24 h. In outline: as §3
In test [10] the test system is Staphylococcus aureus. Nature of the test: Bacteriostatic activity against methicillin-susceptible Staphylococcus aureus ATCC 11632 infected in human THP-1 cells assessed as change in bacterial count after 24 hrs at pH 5.5. The class given is functional. In outline: as §1
Test [11] deals with Staphylococcus aureus. Nature of the test: Antimicrobial activity against hospital-acquired methicillin-resistant Staphylococcus aureus […] infected in human THP-1 cells assessed as change in bacterial count after 24 hrs at pH 7.4. The format is functional, organism-based. To be noted: THP-1, 24 h. In outline:
as §3

Test [12] relates to Staphylococcus aureus. Nature of the test: Antimicrobial activity against Panton-valentine leucocidin-positive community-acquired methicillin-resistant Staphylococcus aureus NRS192 infected in human THP-1 cells assessed as bacterial count per mg of cell protein at low extracellular compound concentration after 24 hrs at pH 7.4. The format is functional. To be noted: pooled result: one value given for 6 cell lines, strains, targets or settings. In outline:
as §2

For test [13], the system named is Staphylococcus aureus. Nature of the test: Antimicrobial activity against methicillin-resistant Staphylococcus aureus ATCC 33591 infected in human keratinocytes assessed as change in bacterial count after 24 hrs. The class given is functional, organism-based. The settings on record: ATCC 33591, 24 h. In outline: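 Primary human skin keratinocytes were grown in defined keratinocyte serum-free medium, infected with a postphagocytosis inoculum of 1.5 × 10⁶ to 3.0 × 10⁶ CFU/mg cell protein, then exposed 24 h to increasing extracellular antibiotic concentrations. Change in log10 CFU/mg protein from the inoculum was fitted to a Hill equation with slope 1. E0 and Emax were extrapolated to infinitely low and high concentrations, in total drug mg/liter.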

Another test addresses T1, MecA (Staphylococcus aureus, UniProt Q7DHH4).
T1 sequence (Q7DHH4 whole entry): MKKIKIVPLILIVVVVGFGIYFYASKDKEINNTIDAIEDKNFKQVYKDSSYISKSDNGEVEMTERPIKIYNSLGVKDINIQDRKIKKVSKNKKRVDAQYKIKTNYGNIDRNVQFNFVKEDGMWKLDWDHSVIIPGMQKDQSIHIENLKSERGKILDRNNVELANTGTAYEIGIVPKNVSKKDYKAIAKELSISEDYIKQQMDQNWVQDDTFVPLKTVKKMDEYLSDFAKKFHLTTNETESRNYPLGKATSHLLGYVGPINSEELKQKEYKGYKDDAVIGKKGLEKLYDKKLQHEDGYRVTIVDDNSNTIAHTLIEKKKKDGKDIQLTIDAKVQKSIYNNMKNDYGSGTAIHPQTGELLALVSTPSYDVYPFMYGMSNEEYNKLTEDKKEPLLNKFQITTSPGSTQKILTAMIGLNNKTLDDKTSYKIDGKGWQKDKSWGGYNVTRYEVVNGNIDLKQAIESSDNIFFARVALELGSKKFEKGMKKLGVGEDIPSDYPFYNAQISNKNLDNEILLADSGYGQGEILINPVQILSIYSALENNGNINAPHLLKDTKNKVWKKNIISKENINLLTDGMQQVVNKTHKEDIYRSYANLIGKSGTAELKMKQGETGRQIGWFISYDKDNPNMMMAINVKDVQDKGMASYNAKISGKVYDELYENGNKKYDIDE
The experiment in a line: Binding affinity to Staphylococcus aureus ATCC […] PBP2a by Western blotting at pH 5.5 in presence of 100 uM Bocillin FL. In outline:
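Soluble truncated PBP 2a (ΔM1-Y23) was expressed in E. coli Rosetta 2(DE3) and purified. It was preincubated 25 min at 37°C with increasing cephalosporin concentrations, then 100 μM Bocillin FL was added for 25 min at 37°C at pH 5.5 or 7.4. Samples were run on SDS-PAGE and blotted with anti-bodipy antibody plus HRP secondary. Bands were detected by chemiluminescence and quantified by densitometry.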
(In general: A western blot detects proteins with antibodies after separation by electrophoresis.)

In test [14] the test system is Staphylococcus aureus. Nature of the test: Antimicrobial activity against methicillin-susceptible Staphylococcus aureus ATCC 11632 infected in human THP-1 cells assessed as bacterial count per mg of cell protein at low extracellular compound concentration after 24 hrs. The format is functional. In outline: as §1

Broadly, the IC50 is the midpoint of a concentration-inhibition curve.

Values after ≈ are worked out from the molar mass of the structure shown.

Consider `Nc1nc(/C(=N/O)C(=O)N[C@@H]2C(=O)N3C(C(=O)O)=C(/C=C4\CCN([C@@H]5CCNC5)C4=O)CS[C@H]23)ns1` [CEFTOBIPROLE], for which the log10cfu is on record as -1.21 in the test with Staphylococcus aureus [1]; 2.47 in the test with Staphylococcus aureus [3]; 2.63 with Staphylococcus aureus [5]; -1.02 in the test on Staphylococcus aureus [7]; 2.74 in the test on Staphylococcus aureus [12]; 3.03 in the test on Staphylococcus aureus [14]. Moreover, the EC50 worked out at 0.7 µg/mL (≈ 1.31 µM) in the test with Staphylococcus aureus [2]; 0.77 × MIC in the test on Staphylococcus aureus [6]; 0.41 × MIC in the test on Staphylococcus aureus [9]; 0.28 ×MIC in the test with Staphylococcus aureus [11]; 1.08 µg/mL (≈ 2.02 µM) in the test on Staphylococcus aureus [13]. Further, the Activity was 0.6 × MIC in the test on Staphylococcus aureus [4], 1.19 × MIC with Staphylococcus aureus [8] and 1.19 × MIC with Staphylococcus aureus [10]. Moreover, the IC50 on MecA was 1900 nM.
